Active and inactive are the calls of the source. The rule behind the calls is not given here.
How the values were obtained:
Protein polybromo-1 [1] = target: T1, Protein polybromo-1 (Homo sapiens, UniProt Q86U86); experiment: Binding affinity to human PB1 isoform 3 expressed in BL21 (DE3)-R3-BirA cells assessed as change in melting temperature at 10 uM by sypro-orange dye-based differential scanning fluorimetric analysis; type: cell-based
In short: (§1)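 Thermal shift (DSF) screen of bromodomain proteins with compound at 10 μM; binding read as change in melting temperature (Tm shift).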

Protein polybromo-1 [2] = target: T1, Protein polybromo-1; experiment: Binding affinity to human PB1 isoform 5 expressed in BL21 (DE3)-R3-BirA cells assessed as change in melting temperature at 10 uM by sypro-orange dye-based differential scanning fluorimetric analysis; type: cell-based; in short: as §1
Protein polybromo-1 [3] = target: T1, Protein polybromo-1; experiment: Binding affinity to human PB1 isoform 4 expressed in BL21 (DE3)-R3-BirA cells assessed as change in melting temperature at 10 uM by sypro-orange dye-based differential scanning fluorimetric analysis; type: cell-based; in short: as §1
[4] = target: T2, SWI/SNF-related matrix-associated actin-dependent regulator of chromatin subfamily A member 4 (Homo sapiens, UniProt P51532); experiment: Binding affinity to human SMARCA4 expressed in BL21 (DE3)-R3-BirA cells assessed as change in melting temperature at 10 uM by sypro-orange dye-based differential scanning fluorimetric analysis; type: cell-based; in short: as §1
T2 sequence (P51532 whole entry): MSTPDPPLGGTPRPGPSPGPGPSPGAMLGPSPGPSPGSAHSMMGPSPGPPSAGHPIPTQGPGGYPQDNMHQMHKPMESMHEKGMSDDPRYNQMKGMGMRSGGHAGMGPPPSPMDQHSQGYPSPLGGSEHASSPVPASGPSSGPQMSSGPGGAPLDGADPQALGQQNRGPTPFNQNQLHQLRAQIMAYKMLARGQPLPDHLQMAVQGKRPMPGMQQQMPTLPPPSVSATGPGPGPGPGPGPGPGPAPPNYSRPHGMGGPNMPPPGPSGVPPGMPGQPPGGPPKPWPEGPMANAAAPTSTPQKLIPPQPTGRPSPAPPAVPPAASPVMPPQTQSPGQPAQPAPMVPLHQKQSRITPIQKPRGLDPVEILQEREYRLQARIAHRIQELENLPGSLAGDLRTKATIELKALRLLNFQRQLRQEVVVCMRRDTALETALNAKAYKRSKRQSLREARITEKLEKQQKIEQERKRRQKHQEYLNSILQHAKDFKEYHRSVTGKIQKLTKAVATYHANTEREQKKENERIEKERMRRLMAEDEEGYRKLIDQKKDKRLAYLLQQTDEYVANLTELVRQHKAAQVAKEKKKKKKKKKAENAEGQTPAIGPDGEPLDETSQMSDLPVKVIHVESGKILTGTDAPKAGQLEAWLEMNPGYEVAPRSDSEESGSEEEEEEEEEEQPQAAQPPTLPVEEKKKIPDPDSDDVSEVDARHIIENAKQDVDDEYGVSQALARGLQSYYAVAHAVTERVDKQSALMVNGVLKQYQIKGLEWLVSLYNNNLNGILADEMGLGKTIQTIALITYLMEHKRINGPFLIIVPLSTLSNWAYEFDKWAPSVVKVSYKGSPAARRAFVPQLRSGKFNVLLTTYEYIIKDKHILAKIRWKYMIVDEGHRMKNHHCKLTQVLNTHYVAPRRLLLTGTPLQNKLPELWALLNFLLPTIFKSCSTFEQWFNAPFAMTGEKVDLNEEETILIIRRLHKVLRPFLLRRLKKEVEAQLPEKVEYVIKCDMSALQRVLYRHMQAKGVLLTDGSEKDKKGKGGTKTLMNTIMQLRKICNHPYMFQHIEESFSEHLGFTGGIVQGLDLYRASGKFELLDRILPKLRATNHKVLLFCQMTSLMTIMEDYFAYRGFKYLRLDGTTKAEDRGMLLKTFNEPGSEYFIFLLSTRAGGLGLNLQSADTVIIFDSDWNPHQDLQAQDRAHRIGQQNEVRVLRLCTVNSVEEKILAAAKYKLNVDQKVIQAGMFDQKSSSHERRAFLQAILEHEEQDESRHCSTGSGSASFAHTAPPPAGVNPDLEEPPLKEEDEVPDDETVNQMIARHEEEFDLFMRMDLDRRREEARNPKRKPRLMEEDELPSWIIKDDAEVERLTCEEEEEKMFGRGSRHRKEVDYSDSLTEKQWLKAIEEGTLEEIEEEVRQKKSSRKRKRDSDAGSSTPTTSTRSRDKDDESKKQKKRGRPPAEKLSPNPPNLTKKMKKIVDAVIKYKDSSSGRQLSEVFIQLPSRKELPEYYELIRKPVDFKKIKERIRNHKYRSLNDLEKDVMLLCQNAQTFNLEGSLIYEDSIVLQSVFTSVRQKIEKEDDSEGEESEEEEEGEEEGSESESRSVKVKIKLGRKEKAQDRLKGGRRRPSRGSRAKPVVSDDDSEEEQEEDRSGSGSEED

[5] = target: T3, SWI/SNF-related matrix-associated actin-dependent regulator of chromatin subfamily A member 2 (Homo sapiens, UniProt P51531); experiment: Binding affinity to human SMARC2A expressed in BL21 (DE3)-R3-BirA cells assessed as change in melting temperature at 10 uM by sypro-orange dye-based differential scanning fluorimetric analysis; type: cell-based; in short: as §1
T3 sequence (P51531 whole entry): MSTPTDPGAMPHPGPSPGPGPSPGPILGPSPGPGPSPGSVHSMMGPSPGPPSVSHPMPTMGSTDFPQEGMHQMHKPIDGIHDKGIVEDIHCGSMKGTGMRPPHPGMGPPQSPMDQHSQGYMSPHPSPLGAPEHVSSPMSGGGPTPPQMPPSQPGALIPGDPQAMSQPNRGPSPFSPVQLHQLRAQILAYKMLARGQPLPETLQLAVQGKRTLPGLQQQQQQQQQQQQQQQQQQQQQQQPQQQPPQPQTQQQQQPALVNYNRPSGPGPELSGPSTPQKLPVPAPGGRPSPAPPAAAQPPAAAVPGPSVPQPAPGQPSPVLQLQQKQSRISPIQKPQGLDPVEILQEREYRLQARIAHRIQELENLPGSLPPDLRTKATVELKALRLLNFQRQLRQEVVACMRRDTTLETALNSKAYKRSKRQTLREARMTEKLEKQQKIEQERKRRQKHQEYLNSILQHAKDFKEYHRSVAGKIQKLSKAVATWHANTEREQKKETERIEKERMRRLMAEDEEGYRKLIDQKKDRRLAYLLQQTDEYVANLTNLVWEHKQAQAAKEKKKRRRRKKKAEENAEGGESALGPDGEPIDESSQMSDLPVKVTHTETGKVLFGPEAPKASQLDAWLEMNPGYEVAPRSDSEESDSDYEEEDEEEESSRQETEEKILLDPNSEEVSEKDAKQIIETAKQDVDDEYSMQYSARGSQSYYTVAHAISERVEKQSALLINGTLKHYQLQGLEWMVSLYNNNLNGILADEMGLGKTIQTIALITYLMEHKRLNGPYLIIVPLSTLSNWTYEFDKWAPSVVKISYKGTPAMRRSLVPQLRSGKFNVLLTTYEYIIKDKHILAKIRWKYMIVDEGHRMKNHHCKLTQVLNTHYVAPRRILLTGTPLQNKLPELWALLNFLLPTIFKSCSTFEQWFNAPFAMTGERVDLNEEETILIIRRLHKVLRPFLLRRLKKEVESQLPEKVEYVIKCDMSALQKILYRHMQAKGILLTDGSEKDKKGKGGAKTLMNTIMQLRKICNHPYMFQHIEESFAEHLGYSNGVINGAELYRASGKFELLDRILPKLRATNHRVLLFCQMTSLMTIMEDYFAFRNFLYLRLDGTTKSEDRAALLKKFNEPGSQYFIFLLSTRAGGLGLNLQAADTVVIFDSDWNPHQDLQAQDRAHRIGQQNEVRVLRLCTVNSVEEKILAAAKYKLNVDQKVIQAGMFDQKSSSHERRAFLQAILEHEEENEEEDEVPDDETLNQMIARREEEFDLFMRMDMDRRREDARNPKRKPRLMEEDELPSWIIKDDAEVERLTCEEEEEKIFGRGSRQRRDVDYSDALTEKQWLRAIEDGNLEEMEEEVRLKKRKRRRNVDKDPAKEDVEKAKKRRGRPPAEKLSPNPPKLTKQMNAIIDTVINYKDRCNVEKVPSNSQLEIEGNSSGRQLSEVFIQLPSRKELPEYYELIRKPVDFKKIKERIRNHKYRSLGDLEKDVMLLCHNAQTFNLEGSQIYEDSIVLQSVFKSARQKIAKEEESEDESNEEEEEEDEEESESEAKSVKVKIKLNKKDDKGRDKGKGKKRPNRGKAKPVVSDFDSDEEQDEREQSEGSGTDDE

[6] = target: T3, SWI/SNF-related matrix-associated actin-dependent regulator of chromatin subfamily A member 2; experiment: Binding affinity to human SMARC2B expressed in BL21 (DE3)-R3-BirA cells assessed as change in melting temperature at 10 uM by sypro-orange dye-based differential scanning fluorimetric analysis; type: cell-based; in short: as §1
Protein polybromo-1 [7] = target: T1, Protein polybromo-1; experiment: Binding affinity to human PB1 isoform 2 expressed in BL21 (DE3)-R3-BirA cells assessed as change in melting temperature at 10 uM by sypro-orange dye-based differential scanning fluorimetric analysis; type: cell-based; in short: as §1
[8] = target: T2, SWI/SNF-related matrix-associated actin-dependent regulator of chromatin subfamily A member 4; experiment: Binding affinity to human SMARCA4 expressed in BL21 (DE3)-R3-BirA cells by isothermal titration calorimetry
Protein polybromo-1 [9] = target: T1, Protein polybromo-1; experiment: Binding affinity to human PB1 isoform 2 expressed in BL21 (DE3)-R3-BirA cells by isothermal titration Calorimetry
In short: (§2)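 Absolute binding affinity measured by isothermal titration calorimetry on the bromodomain protein.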

[10] = Half life in PBS at pH 7.4 at 20 degC; type: ADME; conditions: buffer
Protein polybromo-1 [11] = target: T1, Protein polybromo-1; experiment: Binding affinity to human PB1 isoform 5 expressed in BL21 (DE3)-R3-BirA cells by isothermal titration calorimetry; in short: as §2
C2C12 [12] = experiment: Cytotoxicity against mouse C2C12 cells assessed as cell viability up to 50 uM after 72 hrs by MTT assay; type: cell-based; conditions: c2c12, 72 h
[13] = target: T3, SWI/SNF-related matrix-associated actin-dependent regulator of chromatin subfamily A member 2; experiment: Inhibition of chromatin binding to full length GFP-tagged wild type SMARCA2 expressed in human U2OS cells assessed as acceleration of FRAP half-recovery time incubated for 1 hr in presence of SAHA by FRAP assay; type: cell-based
In short: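 U2OS cells transfected with GFP-SMARCA2 (WT) and treated with SAHA to induce hyperacetylation, with compound given at several doses. The mutant control was GFP-SMARCA2 N1464F (acetyl-lysine-recognising asparagine).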

Protein polybromo-1 [14] = target: T1, Protein polybromo-1; experiment: Inhibition of chromatin binding to full length GFP-tagged PB1 expressed in human U2OS cells assessed as acceleration of FRAP half-recovery time at 100 nM incubated for 1 hr in presence of SAHA by FRAP assay; type: cell-based
In short: (§3)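 U2OS cells transfected with full-length GFP-PB1 and treated with SAHA to induce hyperacetylation. Mutant controls were PB1 N263A (second bromodomain) and N707F (fifth bromodomain). Read-out is FRAP half-recovery time (t½) from individual recovery curves, at least 20 cells per group, reported as mean ± SEM. Compared against WT with 2.5 μM SAHA.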

C2C12 [15] = experiment: Inhibition of differentiation in mouse C2C12 cells assessed as suppression of MyHC expression at 5 uM by HRP-peroxidase-based immunocytochemistry; type: functional, cell-based
In short: (§4)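 C2C12 myoblasts grown with compound through differentiation, normally seen within 48 hours. Scored by cell fusion into myotubes (myotube length, nuclei per myotube) and MyHC expression relative to controls; myogenin monitored as an early marker.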

[16] = Cytotoxicity against mouse C3H10T1/2 cells assessed as cell viability up to 50 uM after 72 hrs by MTT assay; type: cell-based; conditions: c3h 10t1/2, 72 h
[17] = Cytotoxicity against mouse C3H10T1/2 cells assessed as cell death at 100 uM after 72 hrs by MTT assay; type: cell-based; conditions: c3h 10t1/2, 72 h
C3H 10T1/2 [18] = experiment: Inhibition of differentiation of mouse C3H10T1/2 cells to adipocytes assessed as lipid accumulation at 5 uM by oil red O staining-based assay; type: functional, cell-based
In short: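 C3H10T1/2 mesenchymal cells induced to differentiate to adipocytes with an adipogenic cocktail in the presence of compound; lipid droplet accumulation visualised by Oil Red O staining.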

C2C12 [19] = experiment: Cytotoxicity against mouse C2C12 cells assessed as cell death at 100 uM after 72 hrs by MTT assay; type: cell-based; conditions: c2c12, 72 h
RCC4 = experiment: Antiproliferative activity against human RCC4 cells at 0.1 to 10 uM incubated for 24 to 72 hrs by MTT assay; type: functional, cell-based
In short: (§5)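 Clear cell renal carcinoma lines (786-O with wild-type PB1 expression; Rcc4 with PB1 downregulation) treated with compound; proliferation read-out.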

[20] = target: T3, SWI/SNF-related matrix-associated actin-dependent regulator of chromatin subfamily A member 2; experiment: Binding affinity to human SMARCA2 expressed in BL21 (DE3)-R3-BirA cells by isothermal titration calorimetry
C2C12 [21] = experiment: Inhibition of differentiation in mouse C2C12 cells assessed as shortening of myotubes with lower nuclei at 500 nM to 50 uM by HRP-peroxidase-based immunocytochemistry relative to control; type: functional, cell-based; in short: as §4
786-0 = experiment: Antiproliferative activity against human 786-0 cells at 0.1 to 10 uM incubated for 24 to 72 hrs by MTT assay; type: functional, cell-based; in short: as §5
Protein polybromo-1 [22] = target: T1, Protein polybromo-1; experiment: Inhibition of chromatin binding to full length GFP-tagged PB1 expressed in human U2OS cells assessed as acceleration of FRAP half-recovery time at 1 uM incubated for 1 hr in presence of SAHA by FRAP assay; type: cell-based; in short: as §3
C3H 10T1/2 [23] = experiment: Inhibition of differentiation of mouse C3H10T1/2 cells to adipocytes assessed as lipid accumulation at 1 uM by oil red O staining-based assay; type: functional, cell-based
In short: (§6)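 C3H10T1/2 mesenchymal cells induced toward adipocytes with an adipogenic cocktail in presence of compound. Lipid droplet accumulation visualized by Oil Red O staining.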

C2C12 [24] = experiment: Inhibition of differentiation in mouse C2C12 cells assessed as suppression of MyHC expression at 1 uM by HRP-peroxidase-based immunocytochemistry; type: functional, cell-based
In short: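 C2C12 myoblasts grown with compound through differentiation, normally complete within 48 hours. Fusion into myotubes was scored, along with expression of the early marker myogenin and of myosin heavy chain (MyHC) in myotubes.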

C3H 10T1/2 [25] = experiment: Inhibition of differentiation of mouse C3H10T1/2 cells to adipocytes assessed as lipid accumulation at 20 uM by oil red O staining-based assay; type: functional, cell-based; in short: as §6
[26] = Drug recovery in cell media after 1 week at 37 degC by HPLC analysis; type: physicochemical; conditions: read-out: Drug recovery

T1 sequence (Q86U86 whole entry, canonical isoform): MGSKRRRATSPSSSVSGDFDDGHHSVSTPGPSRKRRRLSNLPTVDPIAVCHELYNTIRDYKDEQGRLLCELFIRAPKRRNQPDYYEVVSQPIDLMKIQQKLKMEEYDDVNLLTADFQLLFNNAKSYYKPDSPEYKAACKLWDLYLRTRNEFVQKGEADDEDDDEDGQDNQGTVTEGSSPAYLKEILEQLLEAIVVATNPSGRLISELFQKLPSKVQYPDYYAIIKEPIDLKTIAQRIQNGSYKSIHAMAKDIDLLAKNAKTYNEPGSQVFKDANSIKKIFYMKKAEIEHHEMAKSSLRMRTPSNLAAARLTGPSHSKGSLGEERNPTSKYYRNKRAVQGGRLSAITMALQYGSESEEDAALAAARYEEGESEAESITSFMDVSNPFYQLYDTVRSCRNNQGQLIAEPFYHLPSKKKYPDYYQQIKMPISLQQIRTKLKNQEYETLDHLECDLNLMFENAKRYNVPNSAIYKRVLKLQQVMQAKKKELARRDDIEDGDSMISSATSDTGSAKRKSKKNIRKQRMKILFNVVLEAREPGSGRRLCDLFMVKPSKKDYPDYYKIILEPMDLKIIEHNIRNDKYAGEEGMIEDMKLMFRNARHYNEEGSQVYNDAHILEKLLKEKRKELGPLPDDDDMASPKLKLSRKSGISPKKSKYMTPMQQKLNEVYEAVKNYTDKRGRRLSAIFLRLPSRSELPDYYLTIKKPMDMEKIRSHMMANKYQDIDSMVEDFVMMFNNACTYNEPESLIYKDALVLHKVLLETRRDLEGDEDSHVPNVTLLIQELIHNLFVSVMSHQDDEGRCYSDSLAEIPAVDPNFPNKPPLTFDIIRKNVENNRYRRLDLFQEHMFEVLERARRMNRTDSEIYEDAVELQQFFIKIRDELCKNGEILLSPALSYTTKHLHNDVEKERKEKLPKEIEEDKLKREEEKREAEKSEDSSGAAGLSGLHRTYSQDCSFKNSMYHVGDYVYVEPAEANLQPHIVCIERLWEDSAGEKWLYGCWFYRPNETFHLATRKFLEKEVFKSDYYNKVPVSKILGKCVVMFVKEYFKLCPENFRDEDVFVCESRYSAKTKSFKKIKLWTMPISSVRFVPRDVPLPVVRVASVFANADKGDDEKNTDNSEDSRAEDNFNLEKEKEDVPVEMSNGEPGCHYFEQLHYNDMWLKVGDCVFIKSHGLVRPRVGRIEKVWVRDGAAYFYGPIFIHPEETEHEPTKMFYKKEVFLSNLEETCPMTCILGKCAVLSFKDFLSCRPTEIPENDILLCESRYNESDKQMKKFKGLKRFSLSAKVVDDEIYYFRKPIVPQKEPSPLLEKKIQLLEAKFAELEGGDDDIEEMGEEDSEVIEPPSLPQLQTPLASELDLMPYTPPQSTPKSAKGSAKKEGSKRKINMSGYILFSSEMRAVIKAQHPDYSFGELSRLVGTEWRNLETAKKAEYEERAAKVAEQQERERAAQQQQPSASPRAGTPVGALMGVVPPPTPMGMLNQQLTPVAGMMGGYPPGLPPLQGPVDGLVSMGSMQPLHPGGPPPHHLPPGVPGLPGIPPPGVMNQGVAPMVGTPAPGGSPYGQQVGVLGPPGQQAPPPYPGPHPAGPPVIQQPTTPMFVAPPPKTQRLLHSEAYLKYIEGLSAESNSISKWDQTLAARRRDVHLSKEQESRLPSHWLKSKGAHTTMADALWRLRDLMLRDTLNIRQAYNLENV

SMILES | ΔTm (Protein polybromo-1 [1]) [°C] | ΔTm (Protein polybromo-1 [2]) [°C] | ΔTm (Protein polybromo-1 [3]) [°C] | ΔTm [4] [°C] | ΔTm [5] [°C] | ΔTm [6] [°C] | ΔTm (Protein polybromo-1 [7]) [°C] | also measured
O=C(/C=C/N1CCC(c2cc[nH]n2)CC1)c1ccccc1O | 1.8 | 6.9 | 1 | 6.3 | 8.2 | 3.9 | 3.2 | –
O=C(/C=C/N1CCc2c(ccnc2N[C@H]2CC[C@H](O)CC2)C1)c1ccccc1O | 1.1 | 8.3 | 0.4 | 6.1 | 5.4 | 2.4 | 2.5 | –
CC(C)(C)c1nc2c(n1CC1CC1)CCN(/C=C/C(=O)c1ccccc1O)C2 | 1.5 | 8 | 1.2 | 5.8 | 5.9 | 3.8 | 3.8 | –
O=C(/C=C/N1CCN(c2ncccn2)CC1)c1ccccc1O | 0.3 | 4.6 | 0.6 | 2.9 | 2.9 | 1.1 | 0.7 | –
COc1cccc(C(=O)/C=C/N2CCCC2)c1O | 0 | 0.4 | 0.3 | 0.7 | 0.7 | -0.4 | 0.1 | –
O=C(/C=C/N1CC2CCC(CC2)C1)c1ccccc1O | 3.3 | 6.6 | 2 | 3.8 | 5.1 | 2 | 5.2 | –
O=C(/C=C/N1CCc2c(ncnc2NC2CC2)C1)c1ccccc1O | 3.5 | 9.1 | 2.4 | 7.7 | – | – | 6.7 | Kd [8]: 0.049 µM; Kd (Protein polybromo-1 [9]): 0.152 µM; t1/2 [10]: 20 h; Kd (Protein polybromo-1 [11]): 0.028 µM
CN(C)c1ncnc2c1CCN(/C=C/C(=O)c1ccccc1O)C2 | 1.3 | 5.1 | 1.2 | 3.4 | 4.1 | 2.2 | 3.5 | –
CN(C)/C=C/C(=O)c1ccccc1O | 0.5 | 4.9 | 0.7 | 3.3 | 4.8 | 2 | 2 | –
O=C(/C=C/N1[C@H]2CC[C@@H]1c1ncnc(NC3CC3)c1C2)c1ccccc1O | 6.4 | 9.3 | 2.1 | 7.4 | 8.5 | – | 5.9 | Activity (C2C12 [12]): Non-toxic; inhibition [13]: Dose-dependent effect; inhibition (Protein polybromo-1 [14]): inactive; inhibition (C2C12 [15]): Active; Activity [16]: Non-toxic; Activity [17]: 50%; inhibition (C3H 10T1/2 [18]): Active; Activity (C2C12 [19]): 50%; Activity (RCC4): inactive; Kd [20]: 0.0373 µM; inhibition (C2C12 [21]): Active; Activity (786-0): inactive; inhibition (Protein polybromo-1 [22]): Active
CC(C)(C)OC(=O)N1CCN(/C=C/C(=O)c2ccccc2O)C2(CC2)C1 | 0.9 | 7.6 | 0.6 | 6.1 | 7.5 | 4.1 | 2.2 | –
C#CCNc1ccnc(N2C[C@H]3C[C@@H]2CN3/C=C/C(=O)c2cccc(OC)c2O)n1 | – | -0.4 | – | 0.7 | 0.7 | -0.4 | – | inhibition (Protein polybromo-1 [22]): inactive
O=C(/C=C/N1C[C@H]2C[C@@H]1CN2c1ccccn1)c1ccccc1O | – | – | – | – | 8.2 | 5 | – | Activity (C2C12 [12]): Non-toxic; inhibition (C3H 10T1/2 [23]): Active; inhibition (C2C12 [24]): Active; Activity [16]: Non-toxic; inhibition (C3H 10T1/2 [25]): Active; Activity [17]: 50%; Activity (C2C12 [19]): 50%; remaining at 168 h [26]: > 90%; t1/2 [10]: > 250 h; Activity (RCC4): inactive; inhibition (C2C12 [21]): Active; Activity (786-0): inactive
O=C(/C=C/N1CCc2cn[nH]c2C1)c1ccccc1O | 1.7 | 7.8 | 1.2 | 7 | 7.8 | 4.8 | 4.1 | –
O=C(/C=C/N1CCCC1)c1ccccc1O | 1.1 | 5.7 | 0.7 | 4.7 | 5.5 | 3 | 2.3 | –
O=C(/C=C/N1CCN(c2cccc(OCc3ccncc3)n2)CC1)c1ccccc1O | 0.7 | 7 | 1.3 | 7.5 | 7.4 | 3.7 | 0.9 | –
O=C(/C=C/N1CCc2c(ncn2Cc2ccccc2)C1)c1ccccc1O | 1.9 | 8 | 1.6 | 5.3 | 5.8 | 3 | 4.6 | –
